Among the data in ChEMBL document CHEMBL1128204, “Novel non-nucleoside inhibitors of human immunodeficiency virus type 1 (HIV-1) reverse transcriptase. 4. 2-Substituted dipyridodiazepinones as potent inhibitors of both wild-type and cysteine-181 HIV-1 reverse transcriptase enzymes” (J Med Chem, 1995) are IC50 values, retold here.

Where only a bound is given, the exact number is not on record here.

For assay [1], the target named is Human immunodeficiency virus type 1 reverse transcriptase (Human immunodeficiency virus 1, UniProt Q72547). In words: Inhibitory concentration against HIV-1 wild type Reverse transcriptase (RT).
Assay [2] deals with Human immunodeficiency virus type 1 reverse transcriptase (Human immunodeficiency virus 1, UniProt Q72547, Y181C). Description: Inhibitory activity against HIV-1 Y181C Reverse transcriptase (RT). The method in brief: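 The enzyme was either p66/p51 heterodimer purified to near homogeneity or crude E. coli lysate containing the mutant RT. Inhibitory concentration was measured in an RT enzyme assay.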

In the case of `CCN1c2ncccc2C(=O)N(C)c2ccc(=O)[nH]c21`, the values for the concentration for half-maximal inhibition (IC50) in assay [1] and in assay [2] were 470 nM and > 1000 nM, respectively.
On to `CCN1c2ncccc2C(=O)N(C)c2ccc(-c3ccc(OC)nc3)nc21`, for which the half-inhibitory concentration (IC50) in assay [1] came out at 1200 nM; in assay [2], 3000 nM.
Regarding `CCN1c2ncccc2C(=O)Nc2c(C)cc(NCCO)nc21`, the 50% inhibitory concentration (IC50) in assay [1] was 90 nM; in assay [2], > 1000 nM.
In the case of `CN1C(=O)c2cccnc2N(C2CC2)c2nc(-c3cccnc3)ccc21`, the IC50 in assay [1] turned out to be 180 nM; in assay [2], 440 nM.
Taken in the same sequence, the figures for `CCN1c2ncccc2C(=O)Nc2c(C)cc(C(C)C)nc21` were 1000 nM and > 1000 nM.
In the same order, the values of `CCN1c2ncccc2C(=O)N(C)c2ccc(-c3ccccn3)nc21` are 180 nM and 1600 nM.
As to `CCN1c2ncccc2C(=O)N(C)c2ccc(-c3ccc(O)nc3)nc21`, the half-maximal inhibitory concentration (IC50) in assay [1] is 1100 nM; in assay [2], > 1000 nM.
Taken in the same sequence, the figures for `CCN1c2ncccc2C(=O)Nc2c(C)cc(NCCCO)nc21` were 90 nM and > 1000 nM.
Taken in the same sequence, the figures for `CCN1c2ncccc2C(=O)N(C)c2ccc(-c3ccccc3OC)nc21` were 820 nM and 2500 nM.
For `CCN1c2ncccc2C(=O)N(C)c2ccc(-c3cccc(N)c3)nc21`, the IC50 in assay [2] came out at 560 nM.
Regarding `CCN1c2ncccc2C(=O)N(C)c2ccc(-c3ccc(OC)cc3)nc21`, the results for the IC50 in assay [1] and in assay [2] were 1400 nM and 3200 nM, respectively.
In assay [2], `CN1C(=O)c2cccnc2N(C2CC2)c2nc(Cl)ccc21` showed an IC50 of 920 nM.
As for `CCN1c2ncccc2C(=O)N(C)c2ccc(N3CCCCC3)nc21`, the figures for the IC50 in assay [1] and in assay [2] were 300 nM and > 1000 nM, respectively.
In the same order, the values of `CCN1c2ncccc2C(=O)Nc2c(C)cc(F)nc21` are 20 nM and 850 nM.
In the same order, the values of `CCN1c2ncccc2C(=O)N(C)c2ccc(-c3ccco3)nc21` are 110 nM and 160 nM.
Taken in the same sequence, the figures for `CCN1c2ncccc2C(=O)N(C)c2ccc(-c3ccsc3)nc21` were 100 nM and 300 nM.
For the molecule `CCN1c2ncccc2C(=O)N(C)c2ccc(-c3cnco3)nc21`, the IC50 was 110 nM in assay [1] and 560 nM in assay [2].
In the same order, the values of `CCN1c2ncccc2C(=O)Nc2c(C)cc(N(C)CCO)nc21` are 10 nM and > 1000 nM.
In the same order, the values of `CCN1c2ncccc2C(=O)N(C)c2ccc(-c3ncc[nH]3)nc21` are 130 nM and 190 nM.
Taken in the same sequence, the figures for `CCN1c2ncccc2C(=O)Nc2c(C)cc(C(C)(C)C)nc21` were > 1000 nM and > 1000 nM.
Take `Cc1cc(Cl)nc2c1NC(=O)c1cccnc1N2C1CC1`: the IC50 in assay [1] worked out at 20 nM; in assay [2], 780 nM.
In the same order, the values of `CCN1c2ncccc2C(=O)N(C)c2ccc(-c3ccc[nH]3)nc21` are 70 nM and 70 nM.
In the case of `CCN1c2ncccc2C(=O)N(C)c2ccc(-c3cc[nH]n3)nc21`, the values for the half-maximal inhibitory concentration (IC50) in assay [1] and in assay [2] were 390 nM and 290 nM, respectively.
In the same order, the values of `CCN1c2ncccc2C(=O)N(C)c2ccc(C)nc21` are 120 nM and 1200 nM.
As to `CCN1c2ncccc2C(=O)N(C)c2ccc(-c3cccs3)nc21`, the 50% inhibitory concentration (IC50) in assay [1] is 140 nM; in assay [2], 420 nM.
For the molecule `CCc1cc(C)c2c(n1)N(CC)c1ncccc1C(=O)N2`, the values for the IC50 in assay [1] and in assay [2] were 90 nM and 1700 nM, respectively.
In the same order, the values of `CCN1c2ncccc2C(=O)N(C)c2ccc(N)nc21` are > 1000 nM and > 1000 nM.
Taken in the same sequence, the figures for `CCN1c2ncccc2C(=O)N(C)c2ccc(-c3cccc(O)c3)nc21` were 100 nM and 180 nM.
In the same order, the values of `CN1C(=O)c2cccnc2N(C2CC2)c2nc(-c3ccncc3)ccc21` are 150 nM and 320 nM.
As for `Cc1cc(C)c2c(n1)N(C1CC1)c1ncccc1C(=O)N2`, the IC50 in assay [1] amounted to 70 nM; in assay [2], 1200 nM.
In the same order, the values of `CCN1c2ncccc2C(=O)Nc2c(C)ccnc21` are 40 nM and 1800 nM.
Taken in the same sequence, the figures for `CCN1c2ncccc2C(=O)N(C)c2ccc(N(C)C)nc21` were 70 nM and 770 nM.
In the case of `CCN1c2ncccc2C(=O)N(C)c2ccc(-c3ccccc3)nc21`, the IC50 in assay [1] amounted to 230 nM; in assay [2], 1400 nM.
`CCN1c2ncccc2C(=O)N(C)c2ccc(-c3ncco3)nc21`: the IC50 in assay [1] was 220 nM; in assay [2], 820 nM.
Consider `CN1C(=O)c2cccnc2N(C2CC2)c2nc(Br)ccc21`, for which the values for the half-maximal inhibitory concentration (IC50) in assay [1] and in assay [2] were 30 nM and 2100 nM, respectively.
In assay [2], `CCN1c2ncccc2C(=O)N(C)c2cccnc21` registered an IC50 of 2200 nM.
As to `CCN1c2ncccc2C(=O)N(C)c2ccc(N3CC=CC3)nc21`, the values for the IC50 in assay [1] and in assay [2] were 30 nM and 640 nM, respectively.
Taken in the same sequence, the figures for `CCN1c2ncccc2C(=O)N(C)c2ccc(-c3ccoc3)nc21` were 40 nM and 110 nM.
In the same order, the values of `CCN1c2ncccc2C(=O)N(C)c2ccc(-c3cnc[nH]3)nc21` are 3700 nM and 740 nM.
Taken in the same sequence, the figures for `CCN1c2ncccc2C(=O)N(C)c2ccc(-n3cccn3)nc21` were 310 nM and 560 nM.
Consider `C#Cc1ccc2c(n1)N(CC)c1ncccc1C(=O)N2C`, for which the IC50 in assay [1] is 140 nM; in assay [2] it was 420 nM.
Taken in the same sequence, the figures for `CCN1c2ncccc2C(=O)N(C)c2ccc(N3CCOCC3)nc21` were 400 nM and > 1000 nM.
Taken in the same sequence, the figures for `CCN1c2ncccc2C(=O)Nc2c(C)cc(Cl)nc21` were 10 nM and 800 nM.
In the case of `COc1ccc2c(n1)N(C1CC1)c1ncccc1C(=O)N2C`, the values for the IC50 in assay [1] and in assay [2] were 120 nM and 1100 nM, respectively.
With `CCN1c2ncccc2C(=O)Nc2c(C)cc(C)nc21`, the 50% inhibitory concentration (IC50) in assay [1] was 20 nM; in assay [2], > 1000 nM.
Taken in the same sequence, the figures for `CCN1c2ncccc2C(=O)N(C)c2ccc(-c3nccs3)nc21` were 100 nM and 240 nM.
Taken in the same sequence, the figures for `CCN1c2ncccc2C(=O)N(C)c2ccc(/C=C/C(=O)OC)nc21` were 180 nM and 670 nM.
Taken in the same sequence, the figures for `C/C=C/Nc1ccc2c(n1)N(CC)c1ncccc1C(=O)N2C` were 390 nM and > 1000 nM.
On to `CCN1c2ncccc2C(=O)N(C)c2ccc(OC)nc21`, for which the concentration for half-maximal inhibition (IC50) in assay [1] turned out to be 40 nM; in assay [2], 600 nM.
In the case of `CN1C(=O)c2cccnc2N(C2CC2)c2nc(-c3cc[nH]c3)ccc21`, the IC50 in assay [1] is 50 nM; in assay [2] it was 60 nM.
`CCN1c2ncccc2C(=O)N(C)c2ccc(-n3cccc3)nc21`: the values for the 50% inhibitory concentration (IC50) in assay [1] and in assay [2] were 90 nM and 210 nM, respectively.
Regarding `CCN1c2ncccc2C(=O)Nc2c(C)cc(SC)nc21`, the results for the half-inhibitory concentration (IC50) in assay [1] and in assay [2] were 20 nM and > 1000 nM, respectively.
For `CCN1c2ncccc2C(=O)N(C)c2ccc(/C=C/C(N)=O)nc21`, the IC50 in assay [1] came to 250 nM; in assay [2] it was 2400 nM.
Regarding `CCN1c2ncccc2C(=O)Nc2c(C)cc(N3CCC(O)C3)nc21` (centres undefined), the results for the IC50 in assay [1] and in assay [2] were 40 nM and > 1000 nM, respectively.
As to `CCN1c2ncccc2C(=O)N(C)c2ccc(N3CCCC3)nc21`, the IC50 is 20 nM in assay [1] and 3800 nM in assay [2].
In the same order, the values of `CCNc1ccc2c(n1)N(CC)c1ncccc1C(=O)N2C` are 230 nM and 1300 nM.
